Data as given in ChEMBL document CHEMBL1806433, “Cytotoxicity of aporphines in human colon cancer cell lines HCT-116 and Caco-2: an SAR study” (Bioorg Med Chem Lett, 2011).

How the values were obtained:
[1] = Cytotoxicity against human CCD-18Co cells after 72 hrs by MTS assay; format: cell-based
Method in brief: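 72 h exposure to serially diluted samples in DMSO (<0.5% in medium), with 0.5% DMSO controls in parallel. MTS reagent with phenazine methosulfate then added for 3 h at 37 °C. Absorbance at 490 nm gives cell number relative to controls. IC50 is the concentration giving 50% growth inhibition, reported as mean ± S.D. of three separate experiments.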

Caco-2 [2] = test: Cytotoxicity against human Caco2 cells after 72 hrs by MTS assay; format: functional, cell-based; conditions: Caco-2, 72 h
Method in brief: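 Caco-2 grown in EMEM with 10% FBS, 1% nonessential amino acids, 1% L-glutamine and 1% antibiotic at 37 °C, 5% CO2. Cells plated at 5000-3,000/well 24 or 48 h before dosing. Serially diluted samples in DMSO (<0.5% in medium) for 72 h. Then MTS plus phenazine methosulfate for 3 h at 37 °C, OD490 read against 0.5% DMSO controls. IC50 reported as mean ± S.D. of three experiments.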

HCT-116 [3] = test: Cytotoxicity against human HCT116 cells after 72 hrs by MTS assay; format: functional, cell-based; conditions: HCT-116, 72 h
Method in brief: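 HCT-116 kept in McCoy's 5a with 10% FBS, 1% nonessential amino acids, 2% HEPES and 1% antibiotic at 37 °C, 5% CO2. Seeded at 5000-3,000 cells/well 24 or 48 h before treatment. Serial dilutions in DMSO (<0.5% in medium) applied for 72 h. MTS/phenazine methosulfate added for 3 h, OD490 read versus 0.5% DMSO controls. IC50 given as mean ± S.D. of three experiments.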

HCT-116 [4] = test: Ratio of etoposide IC50 to compound IC50 for human HCT116 cells; format: functional
Caco-2 [5] = test: Ratio of etoposide IC50 to compound IC50 for human Caco2 cells; format: functional

Compound `CCC(CC)COc1c(OC)cc2c3c1-c1cc4c(cc1C[C@@H]3N(C)CC2)OCO4` has an IC50 [1] of 50.7 µM, an IC50 (Caco-2 [2]) of 22.8 µM and an IC50 (HCT-116 [3]) of 26.6 µM.

Work on `CCCCCOc1c(OC)cc2c3c1-c1cc4c(cc1C[C@@H]3N(C)CC2)OCO4` yielded an IC50 [1] of 73.4 µM, an IC50 (Caco-2 [2]) of 35.3 µM and an IC50 (HCT-116 [3]) of 46.3 µM.

With `COc1cc2c3c(c1OC(=O)c1ccccc1)-c1cc4c(cc1C[C@@H]3N(C)CC2)OCO4` the IC50 [1] was 45.1 µM, the IC50 (Caco-2 [2]) was 25.9 µM and the IC50 (HCT-116 [3]) was 25.2 µM.

In the case of `COc1c(Br)c2c3c(c1OC)-c1cc4c(cc1C[C@@H]3N(C)CC2)OCO4`, the IC50 [1] is reported as 181 µM, the IC50 (Caco-2 [2]) is reported as 101 µM and the IC50 (HCT-116 [3]) is reported as 100 µM.

`COc1cc2c3c(c1OC)-c1cc4c(cc1C[C@@H]3N(C(C)=O)CC2)OCO4` showed an IC50 [1] of 188 µM, an IC50 (Caco-2 [2]) of 160 µM and an IC50 (HCT-116 [3]) of 186 µM.

With `CCOC(=O)N1CCc2cc(OC)c(OC)c3c2[C@@H]1Cc1cc2c(cc1-3)OCO2` the IC50 [1] was 112 µM, the IC50 (Caco-2 [2]) was 83.2 µM and the IC50 (HCT-116 [3]) was 81.4 µM.

For `COc1cc2c3c(c1OC)-c1cc4c(cc1C[C@@H]3N(S(C)(=O)=O)CC2)OCO4`, the IC50 (Caco-2 [2]) was 196 µM and the IC50 (HCT-116 [3]) was 196 µM.

With `CCOC(=O)N1CCc2cc(OC)c(O)c3c2[C@@H]1Cc1cc2c(cc1-3)OCO2` the IC50 [1] was 128 µM, the IC50 (Caco-2 [2]) was 71.7 µM and the IC50 (HCT-116 [3]) was 72.7 µM.

`CCOC(=O)N1CCc2cc(OC)c(OCC)c3c2[C@@H]1Cc1cc2c(cc1-3)OCO2` showed an IC50 [1] of 134 µM, an IC50 (Caco-2 [2]) of 73.5 µM and an IC50 (HCT-116 [3]) of 73.3 µM.

`CCOC(=O)N1CCc2cc(OC)c(OCc3ccccc3)c3c2[C@@H]1Cc1cc2c(cc1-3)OCO2` gave an IC50 [1] of 110 µM, an IC50 (Caco-2 [2]) of 99.8 µM and an IC50 (HCT-116 [3]) of 93.3 µM.

For `COc1cc2c(cc1OC)[C@H](Cc1ccc3c(c1)OCO3)N(C)CC2`, the IC50 (Caco-2 [2]) was 191 µM and the IC50 (HCT-116 [3]) was 191 µM.

Compound `COc1cc2c(c(-c3ccc4c(c3)OCO4)c1OC)[C@H](C)N(C)CC2` has an IC50 (Caco-2 [2]) of 190 µM and an IC50 (HCT-116 [3]) of 195 µM.

In the case of `COc1cc2c3c(c1O)-c1cc4c(cc1C[C@@H]3N(C)CC2)OCO4` [DOMESTICINE], the IC50 [1] is reported as 134 µM, the IC50 (Caco-2 [2]) is reported as 73.5 µM and the IC50 (HCT-116 [3]) is reported as 73.3 µM. For the same compound, the “Ratio IC50” value (HCT-116 [4]) was 3 and the “Ratio IC50” value (Caco-2 [5]) was 4.

With `COc1cc([C@@H]2c3cc4c(cc3[C@@H](O[C@@H]3O[C@@H]5CO[C@@H](C)O[C@H]5[C@H](O)[C@H]3O)[C@H]3COC(=O)[C@H]23)OCO4)cc(OC)c1O` [ETOPOSIDE] the IC50 [1] was 44.4 µM, the IC50 (Caco-2 [2]) was 18.6 µM and the IC50 (HCT-116 [3]) was 25.5 µM.

Work on `COc1cc2c3c(c1OC)-c1cc4c(cc1CC3N(C)CC2)OCO4` (centres undefined) [NANTENINE] yielded an IC50 [1] of 56.5 µM, an IC50 (Caco-2 [2]) of 36.2 µM and an IC50 (HCT-116 [3]) of 38.3 µM.
